ChEMBL document CHEMBL5674882, “Benzolactam-related compounds promote apoptosis of HIV-infected human cells via protein kinase C-induced HIV latency reversal” (J Biol Chem, 2019)
Calls of active or inactive are those of the source. The calls are words filed in the database; no cut-off is given here.

Tests used:
Jurkat = test: Induction of apoptosis in human Jurkat cells assessed as caspase-3 activation at 10 nM incubated for 24 hrs by flow cytometry; format: functional
In short: (§1)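 Cells fixed in 1% paraformaldehyde, permeabilized, stained 30 min on ice with anti-active caspase-3 mAb, and analysed by flow cytometry. Three independent experiments.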

[1] = biological target: T1, Protein kinase C (PKC) (Homo sapiens) (UniProt O94806+P41743+P17252+P05129+Q05655+P05771+Q05513+Q02156+P24723+Q15139+Q04759); test: Activation of PKC in CCL19-induced human CD4+ T-cells infected with latent HIV-1 assessed as reversal of HIV-1 latency by measuring increase in p24 antigen level at 100 nM incubated for 48 hrs in presence of 2 uM ionomycin by chemiluminescent enzyme immunoassay; format: cell-based; settings: CD4+ T cell, filed as activator
U-937 = test: Induction of apoptosis in human U-937 cells assessed as caspase-3 activation at 10 nM incubated for 24 hrs by flow cytometry; format: functional; in short: as §1
ACH-2 cell line [2] = test: Induction of apoptosis in human ACH-2 cells at 1 uM incubated for 48 hrs after pre-incubated for 2 hrs with 20 uM caspase inhibitor Q-VD-Oph by propidium iodide/annexin-V staining based flow cytometry; format: functional, cell-based
In short: (§2)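 ACH-2 or U1 cells pretreated 2 h with 20 µM pan-caspase inhibitor Q-VD-Oph, then exposed to 1 µM compound for 48 h. Annexin-V/PI staining by flow cytometry; apoptotic proportions compared with and without Q-VD-Oph. Mean ± S.D.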

J-Lat 6.3 [3] = test: Induction of apoptosis in human J-Lat 6.3 cells at 1 uM incubated for 48 hrs by propidium iodide/annexin-V staining based flow cytometry (reference value: 3.16%); format: functional
U1 [4] = test: Induction of apoptosis in human U1 cells at 1 uM incubated for 48 hrs after pre-incubated for 2 hrs with 20 uM caspase inhibitor Q-VD-Oph by propidium iodide/annexin-V staining based flow cytometry; format: functional, cell-based; in short: as §2
J-Lat 6.3 (Homo sapiens) = test: Induction of apoptosis in human J-Lat 6.3 cells at 1 uM incubated for 48 hrs after pre-incubated for 2 hrs with 20 uM caspase inhibitor Q-VD-Oph by propidium iodide/annexin-V staining based flow cytometry
U1 [5] = test: Induction of apoptosis in human U1 cells assessed as caspase-3 activation at 10 nM incubated for 24 hrs by flow cytometry (reference value: 1.86%); format: functional; in short: as §1
[6] = Induction of apoptosis in human CEM A3.01 cells assessed as caspase-3 activation at 10 nM incubated for 24 hrs by flow cytometry; format: functional; in short: as §1
[7] = biological target: T1, Protein kinase C (PKC) (Homo sapiens); test: Induction of apoptosis in CCL19-induced human CD4+ T-cells infected with latent HIV-1 assessed as caspase-3 activation at 100 nM incubated for 48 hrs in presence of 2 uM ionomycin by incubated for 48 hrs by FACS; format: cell-based; settings: CD4+ T cell, filed as activator
In short: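 Latency model: healthy-donor CD4+ T-cells given 100 nM CCL19 for 2 days, infected with HIV-1 NL4-3, kept 5 days in IL-2. Stimulated 2 days with 1 µM drug or 100 nM PMA plus 2 µM ionomycin. Cells fixed and permeabilized, co-stained with anti-p24 and anti-active caspase-3 mAbs; active caspase-3 read by flow cytometry separately in p24+ and p24− cells. Two donors.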

ACH-2 cell line [8] = test: Induction of apoptosis in human ACH-2 cells assessed as caspase-3 activation at 10 nM incubated for 24 hrs by flow cytometry; format: functional; in short: as §1
J-Lat 6.3 [9] = test: Induction of apoptosis in human J-Lat 6.3 cells assessed as caspase-3 activation at 10 nM incubated for 24 hrs by flow cytometry (reference value: 2.43%); format: functional; in short: as §1
U1 [10] = test: Induction of apoptosis in human U1 cells at 1 uM incubated for 48 hrs by propidium iodide/annexin-V staining based flow cytometry (reference value: 3.16%); format: functional
ACH-2 cell line [11] = test: Induction of apoptosis in human ACH-2 cells assessed as cleaved-PARP level at 10 nM incubated for 24 hrs by flow cytometry (reference value: 1.64%); format: functional
In short: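 Cells fixed, permeabilized, stained on ice with anti-cleaved PARP (Asp-214) mAb; % cleaved-PARP cells by flow cytometry. Means ± S.D. of three independent experiments.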

U1 [12] = test: Induction of apoptosis in human U1 cells assessed as caspase-3 activation at 10 nM incubated for 24 hrs by flow cytometry; format: functional; in short: as §1
ACH-2 cell line [13] = test: Induction of apoptosis in human ACH-2 cells at 1 uM incubated for 48 hrs by propidium iodide/annexin-V staining based flow cytometry (reference value: 3.16%); format: functional
J-Lat 6.3 [14] = test: Induction of apoptosis in human J-Lat 6.3 cells assessed as caspase-3 activation at 10 nM incubated for 24 hrs by flow cytometry; format: functional; in short: as §1

## CCCCCCCCCCCCCC(=O)O[C@@H]1[C@@H](C)[C@@]2(O)[C@@H](C=C(CO)C[C@]3(O)C(=O)C(C)=C[C@@H]23)[C@@H]2C(C)(C)[C@]12OC(C)=O [PHORBOL MYRISTATE ACETATE]
Jurkat
  Activity: 2.03%
[1]
  Activity: Active
U-937
  Activity: 1.02%
ACH-2 cell line [2]
  Activity: inactive
J-Lat 6.3 [3]
  Activity: 15.2%
U1 [4]
  Activity: inactive
J-Lat 6.3 (Homo sapiens)
  Activity: inactive
U1 [5]
  Activity: 8.06%
[6]
  Activity: 2.39%
[7]
  Activity: Active
ACH-2 cell line [8]
  Activity: 27%
J-Lat 6.3 [9]
  Activity: 19.9%
U1 [10]
  Activity: 28.7%
ACH-2 cell line [11]
  Activity: 21.7%
U1 [12]
  Activity: 33.6%
ACH-2 cell line [13]
  Activity: 40.3%
J-Lat 6.3 [14]
  Activity: 12.9%
